Reference: paper PMC6023675 (Journal of molecular biology, 2018)

Columns and labels:
[1] = tested on: cell-free translation of firefly luciferase in E. coli S30 cell extract; type: biochemical; settings: 30 μM inhibitor
Procedure, shortened: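 In vitro transcribed firefly luciferase mRNA (100 ng) was translated in E. coli S30 extract at 37°C for 30 min with test compound at 30 μM final. Luciferase activity was read with Steady-Glo substrate. Reactions were run in triplicate; error bars are confidence interval (α = 0.05).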

E. coli 70S ribosomes = assay: Competition binding assay with BODIPY-labeled erythromycin; settings: ratio of KDapp versus CLM; listed as L-histidyl analogue
Procedure, shortened: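 E. coli 70S ribosomes (25 nM) preincubated with BODIPY-erythromycin (4 nM) for 30 min at 25°C in 20 mM HEPES-KOH pH 7.5, 50 mM NH₄Cl, 10 mM Mg acetate, 0.05% Tween-20. Test compound was added at 0.1 μM to 1 mM, then incubated 2 h to equilibrium. Fluorescence polarization was read to give apparent KD by competition.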

[2] = tested on: ribosome translating synthetic ORF […]; assay: Primer extension inhibition; type: biochemical; settings: 100 μM antibiotic, with or without mupirocin 50 μM, ORF MFKAFKNIIRTRTL

Structure (SMILES): O=C(N[C@H](CO)[C@H](O)c1ccc([N+](=O)[O-])cc1)C(Cl)Cl [CLM, chloramphenicol]
- Inhibition of firefly luciferase synthesis (in words) [1]: near-complete inhibition

Structure (SMILES): N[C@@H](Cc1c[nH]cn1)C(=O)N[C@H](CO)[C@H](O)c1ccc([N+](=O)[O-])cc1 [His-CAM (1)]
- Affinity for the ribosome relative to CLM (fold higher) (E. coli 70S ribosomes): 10 fold

Structure (SMILES): C=C[C@]1(C)C[C@@H](OC(=O)CS[C@@H]2C[C@H]3CC[C@@H](C2)N3C)[C@]2(C)[C@H](C)CC[C@]3(CCC(=O)[C@H]32)[C@@H](C)[C@@H]1O [retapamulin (RET), retapamulin]
- Site of antibiotic-induced translation arrest (toe-printing) [2]: arrests the ribosome at the start codon
